Test results published in ChEMBL document CHEMBL3102806, “1,2,4-Triazole/oxime hybrids as new strategy for nitric oxide donors: Synthesis, anti-inflammatory, ulceroginicity and antiproliferative activities” (Eur J Med Chem, 2014).

Legend:
SF-268 = test: Growth inhibition of human SF268 cells assessed as cell growth at 10^-5 M after 48 hrs by sulforhodamine B assay relative to control; format: functional; details: SF-268, 48 h, read-out: Activity
How it was run: (§1)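 NCI primary screen, one-dose format across about 60 human tumour cell lines. Single addition at 10^-5 M with 48 h incubation; SRB protein-binding dye end point read spectrophotometrically. Reported as percent growth of treated cells versus untreated controls.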

[1] = Growth inhibition of human OVCAR5 cells assessed as cell growth at 10^-5 M after 48 hrs by sulforhodamine B assay relative to control; format: functional; details: OVCAR-5, 48 h, read-out: Activity; how it was run: as §1
SK-MEL-28 = test: Growth inhibition of human SK-MEL-28 cells assessed as cell growth at 10^-5 M after 48 hrs by sulforhodamine B assay relative to control; format: functional; details: SK-MEL-28, 48 h, read-out: Activity
How it was run: (§2)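 NCI primary screen across about 60 human tumour cell lines. Single dose of 10^-5 M, cultures incubated 48 h, end point by sulforhodamine B protein staining read spectrophotometrically. Results are given as percent growth of treated cells relative to untreated control cells.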

LOX IMVI = test: Growth inhibition of human LOXIMVI cells assessed as cell growth at 10^-5 M after 48 hrs by sulforhodamine B assay relative to control; format: functional; details: read-out: Activity; how it was run: as §1
Rattus norvegicus [2] = test: Antiinflammatory activity in albino rat assessed as inhibition of carrageenan-induced paw edema at 0.28 mmol/kg, po administered 30 mins prior to carrageenan-challenge measured after 2 hrs relative to control; format: functional
How it was run: (§3)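 Male albino rats in groups of four were fasted 24 h with water allowed. Dosing was oral at 0.28 mmol/kg, suspended in 0.5% w/v CMC; controls got CMC alone. After 30 min, 0.1 ml of 1% carrageenan in saline went subplantar into the right hind paw and saline into the left. Paw thickness was read by caliper before and at 1–5 h. % inhibition = [(VR−VL)control−(VR−VL)treated]/(VR−VL)control ×100. Mean ± SEM, n = 4, one-way ANOVA vs control.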

ACHN = test: Growth inhibition of human ACHN cells assessed as cell growth at 10^-5 M after 48 hrs by sulforhodamine B assay relative to control; format: functional; details: read-out: Activity
How it was run: (§4)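 NCI ~60 human tumour cell line screen. Single concentration of 10^-5 M added to cultures for 48 h. End point by sulforhodamine B protein staining read spectrophotometrically. Percent growth relative to untreated control cells.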

IGROV-1 = test: Growth inhibition of human IGROV1 cells assessed as cell growth at 10^-5 M after 48 hrs by sulforhodamine B assay relative to control; format: functional; details: IGROV-1, 48 h, read-out: Activity; how it was run: as §4
NCI-H322M = test: Growth inhibition of human NCI-H322M cells assessed as cell growth at 10^-5 M after 48 hrs by sulforhodamine B assay relative to control; format: functional; details: read-out: Activity; how it was run: as §1
MDA-MB-468 = test: Growth inhibition of human MDA-MB-468 cells assessed as cell growth at 10^-5 M after 48 hrs by sulforhodamine B assay relative to control; format: functional; details: MDA-MB-468, 48 h, read-out: Activity; how it was run: as §1
COLO 205 = test: Growth inhibition of human COLO205 cells assessed as cell growth at 10^-5 M after 48 hrs by sulforhodamine B assay relative to control; format: functional; details: COLO 205, 48 h, read-out: Activity; how it was run: as §4
CAKI-1 = test: Growth inhibition of human CAKI-1 cells assessed as cell growth at 10^-5 M after 48 hrs by sulforhodamine B assay relative to control; format: functional; details: CAKI-1, 48 h, read-out: Activity; how it was run: as §4
[3] = Growth inhibition of human UACC257 cells assessed as cell growth at 10^-5 M after 48 hrs by sulforhodamine B assay relative to control; format: functional; details: UACC-257, 48 h, read-out: Activity; how it was run: as §2
SK-MEL-5 = test: Growth inhibition of human SK-MEL-5 cells assessed as cell growth at 10^-5 M after 48 hrs by sulforhodamine B assay relative to control; format: functional; details: SK-MEL-5, 48 h, read-out: Activity; how it was run: as §2
[4] = Induction of nitric oxide release in phosphate buffer at 10^-4 M at pH 7.4 after 5 hrs by Griess colorimetric method in presence of N-acetylcysteine; format: physicochemical; details: pH 7.4, 5 h, 100 µM
How it was run: (§5)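 Final drug concentration 10^-4 M, added from DMF into 1:1 50 mM phosphate buffer (pH 7.4)/MeOH containing 5 × 10^-4 M N-acetylcysteine, at 37 °C. Nitrite read with Griess reagent after 10 min at room temperature, absorbance at 546 nm. Calibration with sodium nitrite standards (10–80 nmol/ml). Reported as mol NO per mol, n = 4 reaction mixtures.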

[5] = Growth inhibition of human HOP92 cells assessed as cell growth at 10^-5 M after 48 hrs by sulforhodamine B assay relative to control; format: functional; details: HOP-92, 48 h, read-out: Activity; how it was run: as §4
T47D = test: Growth inhibition of human T47D cells assessed as cell growth at 10^-5 M after 48 hrs by sulforhodamine B assay relative to control; format: functional; details: read-out: Activity; how it was run: as §2
[6] = Growth inhibition of human EKVX cells assessed as cell growth at 10^-5 M after 48 hrs by sulforhodamine B assay relative to control; format: functional; details: read-out: Activity; how it was run: as §4
[7] = Growth inhibition of human OVCAR4 cells assessed as cell growth at 10^-5 M after 48 hrs by sulforhodamine B assay relative to control; format: functional; details: OVCAR-4, 48 h, read-out: Activity; how it was run: as §1
[8] = Growth inhibition of human RXF393 cells assessed as cell growth at 10^-5 M after 48 hrs by sulforhodamine B assay relative to control; format: functional; details: RXF 393, 48 h, read-out: Activity; how it was run: as §1
SN12C = test: Growth inhibition of human SN12C cells assessed as cell growth at 10^-5 M after 48 hrs by sulforhodamine B assay relative to control; format: functional; details: read-out: Activity; how it was run: as §2
[9] = Induction of nitric oxide release in phosphate buffer at 10^-4 M at pH 7.4 after 2 hrs by Griess colorimetric method in presence of N-acetylcysteine; format: physicochemical; details: pH 7.4, 2 h, 100 µM; how it was run: as §5
[10] = Induction of nitric oxide release in phosphate buffer at 10^-4 M at pH 7.4 after 3 hrs by Griess colorimetric method in presence of N-acetylcysteine; format: physicochemical; details: pH 7.4, 3 h, 100 µM; how it was run: as §5
SK-OV-3 = test: Growth inhibition of human SKOV3 cells assessed as cell growth at 10^-5 M after 48 hrs by sulforhodamine B assay relative to control; format: functional; details: SK-OV-3, 48 h, read-out: Activity; how it was run: as §2
[11] = Growth inhibition of human Hs 578T cells assessed as cell growth at 10^-5 M after 48 hrs by sulforhodamine B assay relative to control; format: functional; details: read-out: Activity; how it was run: as §4
RPMI-8226 = test: Growth inhibition of human RPMI8226 cells assessed as cell growth at 10^-5 M after 48 hrs by sulforhodamine B assay relative to control; format: functional; details: RPMI-8226, 48 h, read-out: Activity; how it was run: as §1
Rattus norvegicus [12] = test: Antiinflammatory activity in albino rat assessed as inhibition of carrageenan-induced paw edema at 0.28 mmol/kg, po administered 30 mins prior to carrageenan-challenge measured after 3 hrs relative to control; format: functional; how it was run: as §3
A498 = test: Growth inhibition of human A498 cells assessed as cell growth at 10^-5 M after 48 hrs by sulforhodamine B assay relative to control; format: functional; details: A498, 48 h, read-out: Activity; how it was run: as §4

Compound	growth at 10 µM (SF-268) [%]	growth at 10 µM [1] [%]	growth at 10 µM (SK-MEL-28) [%]	growth at 10 µM (LOX IMVI) [%]	inhibition in vivo at 280 µmol/kg (Rattus norvegicus [2]) [%]	growth at 10 µM (ACHN) [%]	growth at 10 µM (IGROV-1) [%]	growth at 10 µM (NCI-H322M) [%]	growth at 10 µM (MDA-MB-468) [%]	growth at 10 µM (COLO 205) [%]	growth at 10 µM (CAKI-1) [%]	growth at 10 µM [3] [%]	growth at 10 µM (SK-MEL-5) [%]	Activity [4] [mol/mol]	growth at 10 µM [5] [%]	growth at 10 µM (T47D) [%]	growth at 10 µM [6] [%]	growth at 10 µM [7] [%]	growth at 10 µM [8] [%]	growth at 10 µM (SN12C) [%]	other results
C/C(=N\O)c1ccc(NC(=O)CSc2nnc(-c3ccccc3)n2-c2ccccc2)cc1	92.2	84.7	48.6	82.9	52	85.7	81.4	66.7	90.4	91.1	99.9	81.8	94.5	0.14	30.1	92	91.9	86.2	72.5	76.2	Activity [9]: 0.15 mol/mol; Activity [10]: 0.2 mol/mol; growth at 10 µM (SK-OV-3): 80.5%; growth at 10 µM [11]: 79.6%; growth at 10 µM (RPMI-8226): 91.2%; inhibition in vivo at 280 µmol/kg (Rattus norvegicus [12]): 63%; growth at 10 µM (A498): 63.7%
COc1ccc(-c2nnc(SCC(=O)Nc3ccc(/C(C)=N/O)cc3)n2-c2ccccc2)cc1OC	30.6	97	87.3	80.1	63	75.5	70.9	75.7	78.5	99.1	87.4	91.8	94.6	0.35	-8.56	68	71.1	103	32.4	71.8	Activity [9]: 0.2 mol/mol; Activity [10]: 0.23 mol/mol; growth at 10 µM (SK-OV-3): 4.74%; growth at 10 µM [11]: 42.8%; growth at 10 µM (RPMI-8226): 91.6%; inhibition in vivo at 280 µmol/kg (Rattus norvegicus [12]): 77%; growth at 10 µM (A498): 91.8%
